Experimental data reported in ChEMBL document CHEMBL3243979, “Syntheses of N-substituted 2(3,4)-pyridylcarboxylic acid hydrazides with analgesic and antiinflammatory activity” (1979).

How the values were obtained:
Type in all cases: functional
Mus musculus [1] = test: Analgesic activity in Swiss albino mouse assessed as inhibition of phenyl-p-benzoquinone-induced writhing at 50 mg/kg, sc administered 30 mins prior challenge relative to vehicle-treated control; settings: route subcutaneous
Summary of the method: (§1)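 Male Swiss albino mice, 18–22 g, five per group. Compound suspended in physiological saline with Tween 80 and given sc. At 30 min, 0.03% phenyl-p-benzoquinone given ip at 0.1 mL/10 g body weight. Total writhes per animal counted against a vehicle-treated control group. % change = (treated writhes/control writhes) × 100 − 100.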

Mus musculus [2] = test: Analgesic activity in Swiss albino mouse assessed as inhibition of phenyl-p-benzoquinone-induced writhing at 128 mg/kg, sc administered 30 mins prior challenge relative to vehicle-treated control; settings: route subcutaneous; summary of the method: as §1
Rattus norvegicus [3] = test: Antiinflammatory activity in Sprague-Dawley rat assessed as inhibition of carrageenan-induced paw edema at 128 mg/kg, sc administered post-challenge measured at 3 hrs post compound treatment relative to vehicle-treated control; settings: route subcutaneous
Rattus norvegicus [4] = test: Antiinflammatory activity in Sprague-Dawley rat assessed as inhibition of carrageenan-induced paw edema at 128 mg/kg, sc administered post-challenge measured at 5 hrs post compound treatment relative to vehicle-treated control; settings: route subcutaneous
Mus musculus [5] = test: Analgesic activity in Swiss albino mouse assessed as inhibition of phenyl-p-benzoquinone-induced writhing at 120 mg/kg, sc administered 30 mins prior challenge relative to vehicle-treated control; settings: route subcutaneous; summary of the method: as §1
Rattus norvegicus [6] = test: Antiinflammatory activity in Sprague-Dawley rat assessed as inhibition of carrageenan-induced paw edema at 100 mg/kg, […] measured at 3 hrs post compound treatment relative to vehicle-treated control; settings: sc, route subcutaneous
Rattus norvegicus [7] = test: Antiinflammatory activity in Sprague-Dawley rat assessed as inhibition of carrageenan-induced paw edema at 100 mg/kg, sc administered post-challenge measured at 5 hrs post compound treatment relative to vehicle-treated control; settings: route subcutaneous
Mus musculus [8] = test: Analgesic activity in Swiss albino mouse assessed as inhibition of phenyl-p-benzoquinone-induced writhing at 56 mg/kg, sc administered 30 mins prior challenge relative to vehicle-treated control; settings: route subcutaneous; summary of the method: as §1
Mus musculus [9] = test: Analgesic activity in Swiss albino mouse assessed as inhibition of phenyl-p-benzoquinone-induced writhing at 11.8 mg/kg, sc administered 30 mins prior challenge relative to vehicle-treated control; settings: route subcutaneous; summary of the method: as §1
Rattus norvegicus [10] = test: Antiinflammatory activity in Sprague-Dawley rat assessed as inhibition of carrageenan-induced paw edema at 120 mg/kg, […] measured at 3 hrs post compound treatment relative to vehicle-treated control; settings: sc, route subcutaneous
Rattus norvegicus [11] = test: Antiinflammatory activity in Sprague-Dawley rat assessed as inhibition of carrageenan-induced paw edema at 120 mg/kg, sc administered post-challenge measured at 5 hrs post compound treatment relative to vehicle-treated control; settings: route subcutaneous
Rattus norvegicus [12] = test: Antiinflammatory activity in Sprague-Dawley rat assessed as inhibition of carrageenan-induced paw edema at 64 mg/kg, […] measured at 3 hrs post compound treatment relative to vehicle-treated control; settings: sc, route subcutaneous
Rattus norvegicus [13] = test: Antiinflammatory activity in Sprague-Dawley rat assessed as inhibition of carrageenan-induced paw edema at 64 mg/kg, sc administered post-challenge measured at 5 hrs post compound treatment relative to vehicle-treated control; settings: route subcutaneous
Rattus norvegicus [14] = test: Antiinflammatory activity in Sprague-Dawley rat assessed as inhibition of carrageenan-induced paw edema at 12 mg/kg, sc administered post-challenge measured at 3 hrs post compound treatment relative to vehicle-treated control; settings: route subcutaneous
Rattus norvegicus [15] = test: Antiinflammatory activity in Sprague-Dawley rat assessed as inhibition of carrageenan-induced paw edema at 12 mg/kg, sc administered post-challenge measured at 5 hrs post compound treatment relative to vehicle-treated control; settings: route subcutaneous

## CC(=O)Oc1ccccc1C(=O)O [ASPIRIN]
Mus musculus [1]
  inhibition in vivo at 50 mg/kg: 50%

## O=C(NN1CCOCC1)c1cccnc1
Mus musculus [2]
  inhibition in vivo at 128 mg/kg: 6.7%
Rattus norvegicus [3]
  inhibition in vivo at 128 mg/kg: 50%
Rattus norvegicus [4]
  inhibition in vivo at 128 mg/kg: 17%

## O=C(NN(C(=O)c1ccncc1)c1ccccc1)c1ccncc1
Mus musculus [5]
  inhibition in vivo at 120 mg/kg: 84%
Rattus norvegicus [6]
  inhibition in vivo at 100 mg/kg: 34%
Rattus norvegicus [7]
  inhibition in vivo at 100 mg/kg: 34%

## CC(=O)N(NC(=O)c1ccncc1)C(C)=O
Mus musculus [2]
  inhibition in vivo at 128 mg/kg: 32%
Rattus norvegicus [3]
  inhibition in vivo at 128 mg/kg: 50%
Rattus norvegicus [4]
  inhibition in vivo at 128 mg/kg: 17%

## O=C(NNC(=O)c1ccncc1)c1ccccc1
Mus musculus [2]
  inhibition in vivo at 128 mg/kg: 38.3%
Rattus norvegicus [3]
  inhibition in vivo at 128 mg/kg: 17%
Rattus norvegicus [4]
  inhibition in vivo at 128 mg/kg: 0%

## O=C(NN1CCc2ccccc2C1)c1ccncc1
Mus musculus [2]
  inhibition in vivo at 128 mg/kg: 79%
Rattus norvegicus [3]
  inhibition in vivo at 128 mg/kg: 17%
Rattus norvegicus [4]
  inhibition in vivo at 128 mg/kg: 17%

## O=C(NNc1ccccn1)c1ccncc1
Mus musculus [5]
  inhibition in vivo at 120 mg/kg: 0%
Rattus norvegicus [6]
  inhibition in vivo at 100 mg/kg: 83%
Rattus norvegicus [7]
  inhibition in vivo at 100 mg/kg: 100%

## CCC(=O)O[C@](Cc1ccccc1)(c1ccccc1)[C@H](C)CN(C)C [PROPOXYPHENE]
Mus musculus [8]
  inhibition in vivo at 56 mg/kg: 50%

## O=C(NNc1ccccn1)c1ccccn1
Mus musculus [9]
  inhibition in vivo at 11.8 mg/kg: 50%
Rattus norvegicus [10]
  inhibition in vivo at 120 mg/kg: 100%
Rattus norvegicus [11]
  inhibition in vivo at 120 mg/kg: 100%

## CN(C)NC(=O)c1cccnc1
Mus musculus [2]
  inhibition in vivo at 128 mg/kg: 45%
Rattus norvegicus [12]
  inhibition in vivo at 64 mg/kg: 0%
Rattus norvegicus [13]
  inhibition in vivo at 64 mg/kg: 0%

## COc1ccc2c(c1)c(CC(=O)O)c(C)n2C(=O)c1ccc(Cl)cc1 [INDOMETHACIN]
Rattus norvegicus [14]
  inhibition in vivo at 12 mg/kg: 17%
Rattus norvegicus [15]
  inhibition in vivo at 12 mg/kg: 83%
